Data set [1] in a line: AUClast in CD-1 mouse at 1 mg/kg, ip measured up to 24 hrs by LC-MS analysis. It is filed as ADME, organism-based. Also noted: route intraperitoneal, dose 1 mg/kg, time <=24. The conditions noted are these: in vivo. Put shortly: (§1)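 Single dose, 1 mg/kg, given to mice intravenously or intraperitoneally. Parameters are taken from the plasma concentration–time profile: T1/2, Tmax, Cmax, C0 (iv only), AUClast, AUCINF_obs, Vz and Cl. Bioavailability is derived from ip versus iv exposure.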

Data set [2] relates to Mus musculus. The data set can be described thus: Protection against cerulein-induced acute pancreatitis in C57BL/6J mouse assessed as reduction in edema at 30 mg/kg administered twice per day for 5 days followed by cerulein addition and measured 24 hrs post-last dose by H and E staining based histological analysis. It is filed as functional, organism-based. The conditions noted are these: time 6.0 day. Put shortly: (§2)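 H&E-stained pancreas sections are scored for edema and inflammation. Groups are control, cerulein and cerulein plus inhibitor, in both the pre-induction and post-induction cerulein acute pancreatitis models in mice.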

In data set [3] the test system is Mus musculus. As to the kind of experiment: Protection against cerulein-induced acute pancreatitis in C57BL/6J mouse assessed as reduction in MCP1 mRNA level at 30 mg/kg administered 24 hrs post-cerulein addition and measured after 24 hrs by Trisure-reagent based RT-PCR analysis. It is filed as functional, organism-based. Put shortly: (§3)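 Post-induction (treatment) protocol in C57BL/6J mice. Acute pancreatitis is induced by several cerulein administrations, followed by ip sEH inhibitor at 3 or 30 mg/kg. Pancreatic mRNA of TNF-α, IL-1β, MCP-1 and ATF3 is quantified against control and cerulein-only groups. Mean ± SEM, n = 5 per group.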

Data set [4] is described as follows: Apparent volume of distribution in CD-1 mouse at 1 mg/kg, iv measured up to 24 hrs by LC-MS analysis. The format is ADME, organism-based. The conditions noted are these: in vivo. Put shortly:
as §1

Data set [5] in a line: Apparent volume of distribution in CD-1 mouse at 1 mg/kg, ip measured up to 24 hrs by LC-MS analysis. The conditions noted are these: in vivo. The format is ADME, organism-based. The gist of the method: as §1
Data set [6] can be described thus: Initial plasma concentration in CD-1 mouse at 1 mg/kg, iv measured up to 24 hrs by LC-MS analysis. The format is ADME, organism-based. The conditions noted are these: in vivo. Put shortly: as §1
Data set [7] concerns Mus musculus. The data set can be described thus: Protection against cerulein-induced acute pancreatitis in C57BL/6J mouse assessed as reduction in TNF-alpha mRNA level at 30 mg/kg administered 24 hrs post-cerulein addition and measured after 24 hrs by Trisure-reagent based RT-PCR analysis. It is filed as functional, organism-based. The gist of the method:
as §3

Data set [8] can be described thus: Clearance in CD-1 mouse at 1 mg/kg, iv measured up to 24 hrs by LC-MS analysis. The format is ADME, organism-based. The conditions noted are these: in vivo. The gist of the method: as §1
In data set [9] the test system is Mus musculus. The data set can be described thus: Protection against cerulein-induced acute pancreatitis in C57BL/6J mouse assessed as reduction in IL1-beta mRNA level at 3 mg/kg administered 24 hrs post-cerulein addition and measured after 24 hrs by Trisure-reagent based RT-PCR analysis. The format is functional, organism-based. Put shortly:
as §3

Data set [10] is described as follows: Acute toxicity in CD-1 mouse assessed as petechiae at 5 to 80 mg/kg, ip administered daily for 5 days. It is filed as organism-based. The conditions noted are these: in vivo, 120 h, dose 5-80 mg/kg, time 5 day. The gist of the method: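 Mice received the compound intraperitoneally once a day for five consecutive days at 5, 10, 20 and 80 mg/kg. Acute toxicity was judged from body weight during treatment, apparent behaviour problems and the presence of petechiae.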

Data set [11] has as its system Mus musculus. The data set can be described thus: Protection against cerulein-induced acute pancreatitis in C57BL/6J mouse assessed as reduction in ATF3 mRNA level at 30 mg/kg administered 24 hrs post-cerulein addition and measured after 24 hrs by Trisure-reagent based RT-PCR analysis. It is filed as functional, organism-based. Put shortly:
as §3

Data set [12] relates to Mus musculus. The data set can be described thus: Protection against cerulein-induced acute pancreatitis in C57BL/6J mouse assessed as reduction in MCP1 mRNA level at 3 mg/kg administered 24 hrs post-cerulein addition and measured after 24 hrs by Trisure-reagent based RT-PCR analysis. The format is functional, organism-based. The gist of the method:
as §3

Data set [13] relates to Mus musculus. As to the kind of experiment: Protection against cerulein-induced acute pancreatitis in C57BL/6J mouse assessed as reduction in edema at 30 mg/kg administered 24 hrs post-cerulein addition and measured after 24 hrs by H and E staining based histological analysis. The format is functional, organism-based. Put shortly: as §2
Data set [14] in a line: Clearance in CD-1 mouse at 1 mg/kg, ip measured up to 24 hrs by LC-MS analysis. It is filed as ADME, organism-based. The following applies: in vivo. Put shortly:
as §1

The nature of data set [15]: Cmax in CD-1 mouse at 1 mg/kg, iv measured up to 24 hrs by LC-MS analysis. The format is ADME, organism-based. Further details: route intravenous, dose 1 mg/kg, time <=24. The following applies: in vivo. Put shortly:
as §1

The subject of data set [16] is Mus musculus. As to the kind of experiment: Protection against cerulein-induced acute pancreatitis in C57BL/6J mouse assessed as reduction in IL-1beta mRNA level at 30 mg/kg administered twice per day for 5 days followed by cerulein addition and measured 24 hrs post-last dose by Trisure-reagent based RT-PCR analysis. It is filed as functional, organism-based. The following applies: time 6.0 day. The gist of the method: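 Pre-induction (prevention) protocol in C57BL/6J mice. Inhibitor is given ip at 30 mg/kg before cerulein induction of acute pancreatitis. Pancreatic mRNA of TNF-α, IL-1β, MCP-1 and ATF3 is compared with control and cerulein-only mice. Mean ± SEM, n = 5 per group.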

A short description of data set [17]: Half life in CD-1 mouse at 1 mg/kg, ip measured up to 24 hrs by LC-MS analysis. The following applies: in vivo. It is filed as ADME, organism-based. The gist of the method:
as §1

Data set [18] is filed under the species Homo sapiens. As to the kind of experiment: Selectivity ratio of inhibition of recombinant human CYP3A4 to IC50 for inhibition of recombinant human soluble epoxide hydrolase using DBF as substrate.
The nature of data set [19]: Selectivity ratio of inhibition of recombinant human CYP2C9 to IC50 for inhibition of recombinant mouse soluble epoxide hydrolase.
Data set [20] is described as follows: Selectivity ratio of inhibition of recombinant human CYP3A4 to IC50 for inhibition of recombinant mouse soluble epoxide hydrolase using 7-BFC as substrate.
The species entered for data set [21] is Homo sapiens. As to the kind of experiment: Selectivity ratio of inhibition of recombinant human CYP3A4 to IC50 for inhibition of recombinant human soluble epoxide hydrolase using 7-BFC as substrate.
The nature of data set [22]: Apparent permeability across basolateral to apical side in human Caco-2 cells at 10 uM measured after 2 hrs by LC-MS/MS analysis. The following applies: caco-2, 2 h. Background: Passage across Caco-2 layers is used to estimate intestinal permeability.
For data set [23], the species on record is Homo sapiens. The data set can be described thus: Selectivity ratio of inhibition of recombinant human CYP2C9 to IC50 for inhibition of recombinant human soluble epoxide hydrolase.
The species named for data set [24] is Homo sapiens. The data set can be described thus: Selectivity ratio of inhibition of recombinant human CYP1A2 to IC50 for inhibition of recombinant human soluble epoxide hydrolase.

Two compounds from ChEMBL document CHEMBL4725350, “2-Oxaadamant-1-yl Ureas as Soluble Epoxide Hydrolase Inhibitors: In Vivo Evaluation in a Murine Model of Acute Pancreatitis” (J Med Chem, 2020) can be followed below.

Calls of active or inactive are those of the source. No cut-off for these calls is given here.

Broadly, the CL/F is clearance divided by bioavailability, as obtained after extravascular dosing. In general, Cmax refers to the maximum level reached in the sampled fluid or tissue. `CC(C)S(=O)(=O)N1CCC(NC(=O)NC23CC4CC(CC(C4)O2)C3)CC1` came in with an AUClast in [1] of 34.67 ng·h/mL. Further, the outcome in the data set with Mus musculus [2], with Mus musculus [3], in the data set with Mus musculus [7], with Mus musculus [11], in the data set with Mus musculus [13] and in the data set with Mus musculus [16] was Active. The Vz was 67.73 L/kg in data set [4] and 124.02 L/kg in [5]. This compound yielded a C0 in data set [6] of 236.23 ng/mL. The compound further returned a CL in data set [8] of 279.5 mL/min/kg. Further, the outcome in the data set on Mus musculus [9] and in the data set on Mus musculus [12] was inactive. For the same compound, the Activity result in [10] is “Non-Toxic”. This compound had a CL/F in data set [14] of 474 mL/min/kg. In data set [15], the peak concentration (Cmax) was 108.33 ng/mL. In addition, the t1/2 in data set [17] amounted to 3.02 h.

Broadly, the Papp is a coefficient for how fast a substance crosses the barrier. For `CC(=O)N1CCC(NC(=O)NC23CC4CC(CC(C4)O2)C3)CC1`, the Selectivity ratio (in the data set filed under Homo sapiens [18]; in [19]; in [20]; in the data set filed under Homo sapiens [21]; in the data set listed under Homo sapiens [23]; in the data set filed under Homo sapiens [24]) was above 100 each time. For the same compound, the Papp in data set [22] is 9.45 ×10⁻⁶ cm/s.
